From paper PMC3331960 (Nature chemical biology, 2012)
Where “and” joins values, the source holds several entries; their conditions need not be identical. Equal values may be shown once.

Columns and labels:
TIR1-IAA7 interaction = target: T1, TIR1-IAA7 interaction (Arabidopsis thaliana, UniProt Q38825+Q570C0); assay: LexA yeast two-hybrid, auxin-induced TIR1-IAA7 interaction; assay type: cell-based; details: 50 μM auxins in selective media
T1 sequence (Q570C0 1-594): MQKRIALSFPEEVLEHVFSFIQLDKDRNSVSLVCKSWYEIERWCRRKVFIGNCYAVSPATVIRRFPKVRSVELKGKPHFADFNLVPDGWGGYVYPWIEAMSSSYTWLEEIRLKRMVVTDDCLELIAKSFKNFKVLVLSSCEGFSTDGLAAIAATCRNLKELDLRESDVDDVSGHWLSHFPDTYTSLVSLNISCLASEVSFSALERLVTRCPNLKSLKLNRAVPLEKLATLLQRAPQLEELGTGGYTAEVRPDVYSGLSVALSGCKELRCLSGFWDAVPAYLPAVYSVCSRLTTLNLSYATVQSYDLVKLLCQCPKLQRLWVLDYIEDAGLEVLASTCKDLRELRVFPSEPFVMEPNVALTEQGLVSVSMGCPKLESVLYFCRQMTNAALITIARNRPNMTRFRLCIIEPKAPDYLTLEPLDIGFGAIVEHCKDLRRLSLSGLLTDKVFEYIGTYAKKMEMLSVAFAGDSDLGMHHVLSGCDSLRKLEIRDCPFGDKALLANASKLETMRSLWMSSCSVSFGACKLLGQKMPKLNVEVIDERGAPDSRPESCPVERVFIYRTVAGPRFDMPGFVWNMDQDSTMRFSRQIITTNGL
T1 sequence (Q38825 1-243): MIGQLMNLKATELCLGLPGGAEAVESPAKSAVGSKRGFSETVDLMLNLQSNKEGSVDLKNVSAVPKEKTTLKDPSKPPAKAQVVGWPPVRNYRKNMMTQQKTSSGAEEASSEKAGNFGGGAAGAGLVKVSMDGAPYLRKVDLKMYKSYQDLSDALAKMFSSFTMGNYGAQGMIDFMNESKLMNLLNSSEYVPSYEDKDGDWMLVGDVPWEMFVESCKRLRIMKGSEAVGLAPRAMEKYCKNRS

AFB5-IAA7 = AFB5-IAA7 (Arabidopsis thaliana, UniProt Q38825+Q9LTX2); assay: [3H]-IAA radioligand binding; details: Ki (Mean ± SEM), AFB5-IAA7, cold competitor vs [3H] IAA
Method in brief: (§1)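 ASK1-TIR1 or ASK1-AFB5 (0.44 μg, insect cells) with E. coli GST-IAA7 (1:10 molar), >1 h at 4°C in pH 8.0 Tris binding buffer. KD from [³H]-IAA saturation binding. Ki from competition with cold 1-NAA, 2,4-D or picloram against fixed [³H]-IAA (5–100 nM), fitted to a one-site competition model by nonlinear regression. Filter binding with scintillation read-out; triplicates.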

AFB5-IAA7 DII = AFB5-IAA7 DII (Arabidopsis thaliana, UniProt Q38825+Q9LTX2, DEL96-243); assay: Surface plasmon resonance, AFB5 over immobilized IAA7 DII peptide; assay type: binding; details: 50 μM picloram
TIR1-IAA7 = target: T2, TIR1-IAA7 (Arabidopsis thaliana, UniProt Q38825+Q570C0); assay: [3H]-IAA radioligand binding; details: Ki (Mean ± SEM), TIR1-IAA7, cold competitor vs [3H] IAA
T2 sequence (Q570C0 1-594): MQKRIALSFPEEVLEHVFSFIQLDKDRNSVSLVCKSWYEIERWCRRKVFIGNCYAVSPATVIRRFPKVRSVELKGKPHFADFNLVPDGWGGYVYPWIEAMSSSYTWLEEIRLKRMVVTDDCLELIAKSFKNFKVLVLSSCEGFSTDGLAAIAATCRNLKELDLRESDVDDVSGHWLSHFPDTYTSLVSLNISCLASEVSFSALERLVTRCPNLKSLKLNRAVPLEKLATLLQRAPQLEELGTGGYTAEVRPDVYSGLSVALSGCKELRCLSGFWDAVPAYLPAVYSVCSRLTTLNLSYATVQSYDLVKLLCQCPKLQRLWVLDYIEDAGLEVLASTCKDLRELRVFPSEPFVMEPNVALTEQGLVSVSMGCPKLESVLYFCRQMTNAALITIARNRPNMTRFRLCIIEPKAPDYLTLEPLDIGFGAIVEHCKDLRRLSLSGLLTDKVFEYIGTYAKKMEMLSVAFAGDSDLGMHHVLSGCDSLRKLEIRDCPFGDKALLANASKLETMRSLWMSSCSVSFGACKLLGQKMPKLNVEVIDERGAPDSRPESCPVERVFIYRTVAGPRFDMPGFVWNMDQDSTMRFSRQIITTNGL
T2 sequence (Q39255 1-160 partner): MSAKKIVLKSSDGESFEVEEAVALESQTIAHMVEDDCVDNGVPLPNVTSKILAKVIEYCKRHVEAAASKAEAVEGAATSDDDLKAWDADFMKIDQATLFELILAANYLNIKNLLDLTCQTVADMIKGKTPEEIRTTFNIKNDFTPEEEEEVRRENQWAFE
T2 sequence (Q38825 1-243): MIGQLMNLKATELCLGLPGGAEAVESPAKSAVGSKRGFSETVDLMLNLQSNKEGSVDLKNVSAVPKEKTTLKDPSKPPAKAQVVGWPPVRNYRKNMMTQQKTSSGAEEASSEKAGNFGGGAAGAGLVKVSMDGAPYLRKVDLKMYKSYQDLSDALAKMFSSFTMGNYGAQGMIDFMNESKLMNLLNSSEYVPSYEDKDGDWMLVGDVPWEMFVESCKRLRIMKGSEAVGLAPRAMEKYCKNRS
Method in brief: as §1

TIR1-IAA7 DII = TIR1-IAA7 DII (Arabidopsis thaliana, UniProt Q38825+Q570C0, DEL96-243); assay: Surface plasmon resonance, TIR1 over immobilized IAA7 DII peptide; assay type: binding

Question: How did the “TIR1-IAA7 interaction in yeast (β-galactosidase expression)” value (TIR1-IAA7 interaction) turn out when `Nc1c(Cl)c(Cl)nc(C(=O)O)c1Cl` [picloram, 4-amino-3,5,6-trichloro-2-pyridinecarboxylic acid] was run?
Answer: promoted TIR1-IAA7 interaction, but not to the same extent as IAA

Question: And the Ki (AFB5-IAA7)?
Answer: 54.9 nM and 54.7 nM

Question: What about the “assembly of the AFB5-IAA7 complex (SPR)” value (AFB5-IAA7 DII) of the same molecule?
Answer: promotes rapid assembly

Question: What about the Ki (TIR1-IAA7) of the same molecule?
Answer: 3900 ± 910 nM

Question: What about the “dissociation of the TIR1-IAA7 DII complex (SPR)” value (TIR1-IAA7 DII; 50 μM ligand concentration) of the same molecule?
Answer: rapid dissociation

Question: And the “TIR1 association with the DII peptide (SPR)” value (TIR1-IAA7 DII; co-injection of TIR1 with auxin, vs no auxin)?
Answer: enhanced association with the peptide
